pIC50: −log10 of the molar value. The source made the active and inactive calls. The rule behind the calls is not given here.
Key:
MM1.S = test: cells; type: functional, cell-based; settings: Homo sapiens, 72 h
NCI-H460 = test: Antiproliferative activity against human NCI-H460 cells assessed as inhibition of cell proliferation measured after 72 hrs by real time imaging analysis; type: functional, cell-based; settings: NCI-H460, 72 h
Outline: (§1)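 Adherent cells seeded at 500–1500 per well and incubated overnight, then treated at seven concentrations from 100 to 6.4 x 10^-3 µM. Kept at 37°C for 72 h with real-time imaging every 3 h (one field per well, 10x). Growth quantified as percent confluence; IC50 calculated from area under the curve.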

K562 = test: Antiproliferative activity against human K562 cells assessed as inhibition of cell proliferation measured after 72 hrs by real time imaging analysis; type: functional, cell-based; settings: K562, 72 h
Outline: (§2)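 Suspension cells seeded at 2500–5500 per well into wells already holding compound, seven concentrations from 100 to 6.4 x 10^-3 µM. Incubated at 37°C for 72 h with imaging every 3 h (one field per well, 10x). Growth taken as percent confluence; IC50 derived from area under the curve.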

HL-60 = test: cells; type: functional, cell-based; settings: Homo sapiens, HL-60, 72 h
TERT-RPE1 = test: cells; type: ADME, cell-based; settings: Homo sapiens, RPE-1, 72 h
Z-138 = test: cells; type: functional, cell-based; settings: Homo sapiens, Z-138, 72 h
HCT-116 = test: Antiproliferative activity against human HCT-116 cells assessed as inhibition of cell proliferation measured after 72 hrs by real time imaging analysis; type: functional, cell-based; settings: HCT-116, 72 h
Outline: as §1

[1] = Antiproliferative activity against human DND41 cells assessed as inhibition of cell proliferation measured after 72 hrs by real time imaging analysis; type: functional, cell-based; settings: DND41, 72 h
Outline: as §2

CAPAN-1 = test: cells; type: functional, cell-based; settings: Homo sapiens, CAPAN-1, 72 h
Tubulin (Sus scrofa) = test: Inhibition of porcine brain tubulin polymerization in presence of GTP at 30 uM measured every 60 secs for 1 hr by multiplate reader method
HEp-2 = test: Inhibition of alpha-tubulin polymerization in human HEp-2 cells assessed as disintegration of microtubule network at 0.3 to 30 uM measured after 3 hrs by DAPI staining based immunoflourescence method relative to vincristine; type: cell-based; settings: dose 0.3-30 µM
Outline: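 HEp-2 cells seeded at 15000 per well and incubated overnight, then exposed 3 h to compound or DMSO carrier. Fixed in 4% PFA and permeabilised. Stained with mouse anti-alpha-tubulin and Alexa Fluor 488 anti-mouse IgG, with DAPI nuclear counterstain. Imaged by confocal microscopy at 63x water immersion. Vincristine and docetaxel served as references.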

cells = type: ADME, cell-based; settings: Homo sapiens, PBMC, 72 h

SMILES	pIC50 (MM1.S)	pIC50 (NCI-H460)	pIC50 (K562)	pIC50 (HL-60)	pIC50 (TERT-RPE1)	pIC50 (Z-138)	pIC50 (HCT-116)	pIC50 [1]	pIC50 (CAPAN-1)	inhibition (Tubulin (Sus scrofa))	inhibition (HEp-2)	pIC50 (cells)
CC(=O)O[C@@]12CO[C@@H]1C[C@H](O)[C@@]1(C)C(=O)[C@H](O)C3=C(C)[C@@H](OC(=O)[C@H](O)[C@@H](NC(=O)OC(C)(C)C)c4ccccc4)C[C@@](O)([C@@H](OC(=O)c4ccccc4)[C@H]21)C3(C)C [DOCETAXEL ANHYDROUS]	7.93	8.62	7.82	8.14	7.26	7.85	8.77	7.90	8.06			
CC(C)Cn1c(C(C#N)=Cc2ccc([N+](=O)[O-])cc2)nc2ccccc21	4.14	4.83	< 4.00	4.48	4.27	4.34	4.30	4.26	4.52			
Cn1c(/C(C#N)=C/c2ccc[nH]2)nc2ccccc21	< 4.00	4.17	< 4.00	< 4.00	< 4.00	< 4.00	< 4.00	4.13	4.07			
CN(C)c1ccc(/C=C(\C#N)c2nc3ccc(C#N)cc3n2C)cc1	< 4.00	< 4.00	< 4.00	4.17	4.09	4.02	4.16	< 4.00	4.25			
Cn1c(/C(C#N)=C/c2cnc3ccccc3c2)nc2ccccc21	< 4.00	4.65	< 4.00	4.48	4.40	4.35	< 4.00	4.30	4.17			
Cn1c(/C(C#N)=C/c2c[nH]c3ccccc23)nc2ccccc21	4.15	4.92	4.43	4.87	4.56	5.00	4.54	4.83	4.88			
N#C/C(=C\c1ccc[nH]1)c1nc2ccccc2n1-c1ccccc1	< 4.00	4.56	< 4.00	4.38	4.49	4.17	4.31	4.39	4.85			
Cn1c(/C(C#N)=C/c2ccc(Br)cc2)nc2ccccc21	4.02	4.49	4.24	4.61	4.33	4.51	4.28	4.38	4.69			
N#C/C(=C\c1cccnc1)c1nc2ccccc2n1-c1ccccc1	4.23	4.34	< 4.00	4.50	4.26	4.52	4.30	4.22	4.36			
N#C/C(=C\c1cnc2ccccc2c1)c1nc2ccccc2n1-c1ccccc1	4.20	4.87	< 4.00	4.82	4.91	4.90	4.91	4.85	5.00			
N#C/C(=C\c1c[nH]c2ccccc12)c1nc2ccccc2n1-c1ccccc1	4.61	5.28	4.87	5.17	4.89	4.92	5.15	5.00	5.29			
N#C/C(=C\c1ccc(Br)cc1)c1nc2ccccc2n1-c1ccccc1	4.45	4.92	4.41	5.07	4.64	4.96	4.80	4.91	4.89			
Cn1c(/C(C#N)=C/c2cccnc2)nc2ccccc21	< 4.00	4.23	< 4.00	4.23	4.22	< 4.00	4.07	< 4.00	4.24			
CN(C)c1ccc(/C=C(\C#N)c2nc3ccc(C#N)cc3n2-c2ccccc2)cc1	< 4.00	4.34	< 4.00	4.96	4.56	4.76	4.57	4.25	5.51			
CN[C@@H]1C[C@H]2O[C@@](C)([C@@H]1OC)n1c3ccccc3c3c4c(c5c6ccccc6n2c5c31)C(=O)NC4 [STAUROSPORINE]			7.11				7.55	7.80				
CC(C)Cn1c(C(C#N)=Cc2ccc(N(C)C)cc2)nc2ccccc21	5.82	6.40	5.68	6.52	5.37	6.40	6.22	6.70	6.52	Active	Active	< 4.01
CC(C)Cn1c(/C(C#N)=C/c2ccccc2)nc2ccccc21	4.18	4.58	4.27	4.54	4.35	4.40	4.37	4.22	4.69			
CC(C)Cn1c(C(C#N)=Cc2ccc(N(C)C)cc2)nc2ccc(C#N)cc21	5.89	6.22	5.85	6.70	5.77	6.40	6.40	6.52	6.70	Active	Active	< 4.12

Reference: ChEMBL document CHEMBL4818996, “N-substituted benzimidazole acrylonitriles as in vitro tubulin polymerization inhibitors: Synthesis, biological activity and computational analysis” (Eur J Med Chem, 2021)
